Test results taken from ChEMBL document CHEMBL5230166, “Novel quinoline-piperazine hybrids: the design, synthesis and evaluation of antibacterial and antituberculosis properties” (RSC Med Chem, 2023).
Values after ≈ are worked out from the molar mass of the structure shown.

Tests used:
Moraxella catarrhalis = assay: Antibacterial activity against Moraxella catarrhalis ATCC 25238 assessed as inhibition of bacterial growth incubated for 22 to 24 hrs; assay type: functional; details: time 22-24 hrs
Summary of the method: (§1)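 Broth MIC referenced to an earlier protocol. Inocula come from mid-log cultures sub-cultured on soybean casein digest agar, adjusted to McFarland (~10⁸ CFU/mL), then diluted to ~10⁵ CFU/mL. Compounds and controls are serially diluted from 64 to 0.03 µg/mL. Tested in triplicate, read after 22–24 h at 37 °C. MIC is the lowest concentration with no visible growth.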

Klebsiella pneumoniae = assay: Antibacterial activity against clinical isolate Klebsiella pneumoniae AB 356 assessed as inhibition of bacterial growth incubated for 22 to 24 hrs; assay type: functional; details: time 22-24 hrs
Staphylococcus aureus [1] = assay: Antibacterial activity against methicillin resistant Staphylococcus aureus ATCC 33591 assessed as inhibition of bacterial growth incubated for 22 to 24 hrs; assay type: functional; details: time 22-24 hrs
Summary of the method: (§2)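 Broth microdilution MIC. Strains were subcultured on Soybean Casein Digest Agar, and inocula were taken from mid-log culture, adjusted to McFarland (~10⁸ CFU/mL), then diluted to ~10⁵ CFU/mL. Serial dilutions ran from 64 to 0.03 µg/mL. Plates were incubated 22–24 h at 37 °C, in triplicate. MIC was the lowest concentration with no visible growth.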

Pseudomonas aeruginosa = assay: Antibacterial activity against clinical isolate Pseudomonas aeruginosa AB 645 assessed as inhibition of bacterial growth incubated for 22 to 24 hrs; assay type: functional; details: time 22-24 hrs
Escherichia coli = assay: Antibacterial activity against clinical isolate Escherichia coli AB 117 assessed as inhibition of bacterial growth incubated for 22 to 24 hrs; assay type: functional; details: time 22-24 hrs
Enterococcus faecalis = assay: Antibacterial activity against vancomycin resistant Enterococcus faecalis ATCC 700802 assessed as inhibition of bacterial growth incubated for 22 to 24 hrs; assay type: functional; details: time 22-24 hrs; summary of the method: as §2
[2] = system: Mycolicibacterium smegmatis; assay: Antibacterial activity against Mycobacterium smegmatis ATCC 607 assessed as inhibition of bacterial growth incubated for 2 days by CLSI protocol based broth microdilution method; assay type: functional; details: ATCC 607, 48 h, time 2 day
Summary of the method: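 CLSI broth microdilution in Middlebrook 7H9 with 10% ADC. Compounds are dissolved in DMSO at 4.0 mg/mL (stock) and serially diluted from 64 to 0.015 µg/mL. Inoculum is ~10⁵ CFU/mL, checked by plating on 7H11 agar. Rifampin and levofloxacin are positive controls; drug-free broth with DMSO is the negative control. Growth inhibition is read after 2 days at 37 °C as MIC.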

[3] = system: Mycobacterium tuberculosis; assay: Antibacterial activity against Mycobacterium tuberculosis H37Rv ATCC 25618 assessed as inhibition of bacterial growth incubated for 2 days by CLSI protocol based broth microdilution method; assay type: functional; details: H37Rv ATCC 25618, 48 h, time 2 day
[4] = system: Staphylococcus epidermidis; assay: Antibacterial activity against clinical isolate methicillin resistant Staphylococcus epidermidis AB 735 assessed as inhibition of bacterial growth incubated for 22 to 24 hrs; assay type: functional; details: time 22-24 hrs
Enterococcus faecium = assay: Antibacterial activity against Enterococcus faecium ATCC 49624 assessed as inhibition of bacterial growth incubated for 22 to 24 hrs; assay type: functional; details: time 22-24 hrs; summary of the method: as §1
Acinetobacter baumannii = assay: Antibacterial activity against clinical isolate Acinetobacter baumannii BAA 747 assessed as inhibition of bacterial growth incubated for 22 to 24 hrs; assay type: functional; details: time 22-24 hrs
Staphylococcus aureus [5] = assay: Antibacterial activity against methicillin sensitive Staphylococcus aureus ATCC 29213 assessed as inhibition of bacterial growth incubated for 22 to 24 hrs; assay type: functional; details: time 22-24 hrs; summary of the method: as §1
HEK293 [6] = assay: Cytotoxicity against HEK293 cells assessed as cell viability at 143 uM relative to control; details: human, hek293, 143 µM
[7] = Cytotoxicity against human HepG2 cells assessed as inhibition of cell growth at 64 ug/ml relative to control; assay type: toxicity, cell-based; details: at 64 µg/mL, read-out: Activity
Summary of the method: (§3)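 MTT proliferation assay on HEK293 (normal embryonic kidney) or HepG2 (liver cancer) cells. Cells are seeded at 10000 cells/well and adhered at 37 °C, 5% CO₂. Compounds are tested at 64 to 1 µg/mL (143 to 4.6 µM) in triplicate, with a DMSO vehicle control. Incubation is 48 h, followed by MTT (1 mg/mL) for 3 h at 37 °C.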

HepG2 [8] = assay: Cytotoxicity against human HepG2 cells assessed as cell viability at 143 uM relative to control; details: hepg2, 143 µM
HEK293 [9] = assay: Cytotoxicity against HEK293 cells assessed as inhibition of cell growth upto 64 ug/ml; assay type: toxicity, cell-based; details: human, dose < 64 µg/ml
A549 [10] = assay: Cytotoxicity against human A549 cells assessed as cell viability at 143 uM relative to control; details: a549, 143 µM
HepG2 [11] = assay: Cytotoxicity against human HepG2 cells assessed as inhibition of cell growth upto 32 ug/ml; assay type: toxicity, cell-based; details: dose < 32 µg/ml; summary of the method: as §3
A549 [12] = assay: Cytotoxicity against human A549 cells assessed as inhibition of cell growth upto 32 ug/ml; assay type: toxicity, cell-based; details: dose < 32 µg/ml
Summary of the method: (§4)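 MTT proliferation assay. A549 cells are seeded at 10000 cells/well and allowed to adhere at 37 °C, 5% CO₂. Compounds are added at 64 to 1 µg/mL (143 to 4.6 µM) in triplicate, with a DMSO vehicle control. Incubation is 24 h, then MTT (1 mg/mL) is added for 3 h at 37 °C.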

[13] = Cytotoxicity against human A549 cells assessed as inhibition of cell growth at 64 ug/ml relative to control; assay type: toxicity, cell-based; details: at 64 µg/mL, read-out: Activity; summary of the method: as §4

## COc1cc(CN2CCN(C(=O)c3cccc(Cl)c3)CC2)nc2ccc(F)cc12
Moraxella catarrhalis
  MIC: 64 µg/mL (≈ 155 µM)
Klebsiella pneumoniae
  MIC: > 64 µg/mL
Staphylococcus aureus [1]
  MIC: > 64 µg/mL
Pseudomonas aeruginosa
  MIC: > 64 µg/mL
Escherichia coli
  MIC: > 64 µg/mL
Enterococcus faecalis
  MIC: > 64 µg/mL
[2]
  MIC: > 64 µg/mL
[3]
  MIC: > 64 µg/mL
[4]
  MIC: > 64 µg/mL
Enterococcus faecium
  MIC: > 64 µg/mL
Acinetobacter baumannii
  MIC: > 64 µg/mL
Staphylococcus aureus [5]
  MIC: > 64 µg/mL

## COc1cc(CN2CCN(C(=O)c3cccc(F)c3)CC2)nc2ccc(F)cc12
Moraxella catarrhalis
  MIC: > 64 µg/mL
Klebsiella pneumoniae
  MIC: > 64 µg/mL
Staphylococcus aureus [1]
  MIC: > 64 µg/mL
Pseudomonas aeruginosa
  MIC: > 64 µg/mL
Escherichia coli
  MIC: > 64 µg/mL
Enterococcus faecalis
  MIC: > 64 µg/mL
[2]
  MIC: > 64 µg/mL
[3]
  MIC: > 64 µg/mL
[4]
  MIC: > 64 µg/mL
Enterococcus faecium
  MIC: > 64 µg/mL
Acinetobacter baumannii
  MIC: > 64 µg/mL
Staphylococcus aureus [5]
  MIC: > 64 µg/mL

## COc1ccc(C(=O)N2CCN(Cc3cc(OC)c4cc(F)ccc4n3)CC2)cc1
Moraxella catarrhalis
  MIC: > 64 µg/mL
Klebsiella pneumoniae
  MIC: > 64 µg/mL
Staphylococcus aureus [1]
  MIC: > 64 µg/mL
Pseudomonas aeruginosa
  MIC: > 64 µg/mL
Escherichia coli
  MIC: > 64 µg/mL
Enterococcus faecalis
  MIC: > 64 µg/mL
[2]
  MIC: > 64 µg/mL
[3]
  MIC: > 64 µg/mL
[4]
  MIC: > 64 µg/mL
Enterococcus faecium
  MIC: > 64 µg/mL
Acinetobacter baumannii
  MIC: > 64 µg/mL
Staphylococcus aureus [5]
  MIC: > 64 µg/mL

## COc1cc(CN2CCN(C(=O)c3ccccc3F)CC2)nc2ccc(F)cc12
Moraxella catarrhalis
  MIC: > 64 µg/mL
Klebsiella pneumoniae
  MIC: > 64 µg/mL
Staphylococcus aureus [1]
  MIC: > 64 µg/mL
Pseudomonas aeruginosa
  MIC: > 64 µg/mL
Escherichia coli
  MIC: > 64 µg/mL
Enterococcus faecalis
  MIC: > 64 µg/mL
[2]
  MIC: > 64 µg/mL
[3]
  MIC: > 64 µg/mL
[4]
  MIC: > 64 µg/mL
Enterococcus faecium
  MIC: > 64 µg/mL
Acinetobacter baumannii
  MIC: > 64 µg/mL
Staphylococcus aureus [5]
  MIC: > 64 µg/mL

## COc1cc(CN2CCN(S(=O)(=O)c3ccccc3F)CC2)nc2ccc(F)cc12
Moraxella catarrhalis
  MIC: 0.03 µg/mL (≈ 0.0692 µM)
Klebsiella pneumoniae
  MIC: > 64 µg/mL
HEK293 [6]
  viability: 99.5%
Staphylococcus aureus [1]
  MIC: 0.06 µg/mL (≈ 0.138 µM)
[7]
  inhibition at 64 ug/ml: < 12%
Pseudomonas aeruginosa
  MIC: > 64 µg/mL
HepG2 [8]
  viability: 91.8%
HEK293 [9]
  Activity: Non-Toxic
Escherichia coli
  MIC: 16 µg/mL (≈ 36.9 µM)
A549 [10]
  viability: 88.6%
HepG2 [11]
  Activity: Non-Toxic
Enterococcus faecalis
  MIC: 2 µg/mL (≈ 4.61 µM)
[2]
  MIC: 0.5 µg/mL (≈ 1.15 µM)
[3]
  MIC: 1 µg/mL (≈ 2.31 µM)
[4]
  MIC: 16 µg/mL (≈ 36.9 µM)
Enterococcus faecium
  MIC: 0.5 µg/mL (≈ 1.15 µM)
A549 [12]
  Activity: Non-Toxic
Acinetobacter baumannii
  MIC: > 64 µg/mL
[13]
  inhibition at 64 ug/ml: < 12%
Staphylococcus aureus [5]
  MIC: 0.5 µg/mL (≈ 1.15 µM)

## COc1cc(CN2CCN(C(=O)c3ccccc3C)CC2)nc2ccc(F)cc12
Moraxella catarrhalis
  MIC: > 64 µg/mL
Klebsiella pneumoniae
  MIC: > 64 µg/mL
Staphylococcus aureus [1]
  MIC: > 64 µg/mL
Pseudomonas aeruginosa
  MIC: > 64 µg/mL
Escherichia coli
  MIC: > 64 µg/mL
Enterococcus faecalis
  MIC: > 64 µg/mL
[2]
  MIC: > 64 µg/mL
[3]
  MIC: > 64 µg/mL
[4]
  MIC: > 64 µg/mL
Enterococcus faecium
  MIC: > 64 µg/mL
Acinetobacter baumannii
  MIC: > 64 µg/mL
Staphylococcus aureus [5]
  MIC: > 64 µg/mL

## COc1ccc2nc(CN3CCN(S(=O)(=O)c4ccccc4F)CC3)cc(OC)c2c1
Moraxella catarrhalis
  MIC: 0.06 µg/mL (≈ 0.135 µM)
Klebsiella pneumoniae
  MIC: > 64 µg/mL
HEK293 [6]
  viability: 100.8%
Staphylococcus aureus [1]
  MIC: 8 µg/mL (≈ 18 µM)
[7]
  inhibition at 64 ug/ml: < 12%
Pseudomonas aeruginosa
  MIC: > 64 µg/mL
HepG2 [8]
  viability: 97.7%
HEK293 [9]
  Activity: Non-Toxic
Escherichia coli
  MIC: 8 µg/mL (≈ 18 µM)
A549 [10]
  viability: 91.1%
HepG2 [11]
  Activity: Non-Toxic
Enterococcus faecalis
  MIC: 1 µg/mL (≈ 2.24 µM)
[2]
  MIC: 0.031 µg/mL (≈ 0.0696 µM)
[3]
  MIC: 0.063 µg/mL (≈ 0.141 µM)
[4]
  MIC: 32 µg/mL (≈ 71.8 µM)
Enterococcus faecium
  MIC: 2 µg/mL (≈ 4.49 µM)
A549 [12]
  Activity: Non-Toxic
Acinetobacter baumannii
  MIC: > 64 µg/mL
[13]
  inhibition at 64 ug/ml: < 12%
Staphylococcus aureus [5]
  MIC: 0.03 µg/mL (≈ 0.0673 µM)
